Reference: publication PMC4423195 (Cell Death and Differentiation, 2015)
Entries after “also recorded” stand apart in the source; their conditions may differ.

Key:
HT22 cells [1] = assay: H2DCF general ROS imaging; type: cell-based, mouse; settings: Aβ42O 1 μM, 2 h, n=6
In short: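 HT22 cells pretreated 45 min (methods; legend gives 1 h) with or without HUTS-4 (1:250), MAB1965 (1:250) or Nox inhibitor III (40 nM), then Aβ42 oligomers (1 μM, 2 h). After PBS wash, loaded with H2DCF at 50 nM final in HBSS for 15 min at 37°C. Live-cell fluorescence imaging at 37°C under identical acquisition settings.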

HT22 cells [2] = assay: JC-1 mitochondrial membrane potential imaging; type: cell-based, mouse; settings: Aβ42O 1 μM, 2 h; HUTS-4 1 : 250, MAB1965 1 : 250, Nox inhibitor 40 nM; n=6
In short: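 HT22 cells pre-exposed 45 min (methods; legend says 1 h) to HUTS-4 (1:250), MAB1965 (1:250), Nox inhibitor III (40 nM) or none, then Aβ42 oligomers (1 μM, 2 h). Washed, incubated with JC-1 (0.5 μM final, PBS) 15 min at 37°C. Live-cell imaging at 37°C; membrane potential expressed as green/red ratio.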

HT22 cells [3] = assay: Mitosox-Red mitochondrial superoxide imaging; type: cell-based, mouse; settings: Aβ42O 1 μM, 2 h, n=6
In short: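 Following 45 min (methods; 1 h per legend) pretreatment ± HUTS-4 (1:250), MAB1965 (1:250) or Nox inhibitor III (40 nM), HT22 cells received Aβ42 oligomers (1 μM, 2 h). Washed, given Mitosox-Red at 5 μM final in PBS for 15 min at 37°C, washed again, fixed and imaged by confocal microscopy with identical settings.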

HT22 cells [4] = assay: FITC-Aβ42O binding/uptake in HT22 cells; type: cell-based, mouse; settings: FITC-Aβ42O 0.1 μM, 2 h; MAB1965 1 : 500, MnCl2 0.5 mM or MgCl2 5 mM; n=4 replicates
14-3-3/SSH1 complex = assay: 14-3-3/SSH1 complex, co-immunoprecipitation in HT22 cells; type: cell-based, mouse (HT22 mouse cell line); settings: Aβ42O 1 μM, 2 h
[5] = system: DIV21 primary hippocampal neurons; assay: FITC-Aβ42O binding to DIV21 primary hippocampal neurons; type: cell-based; settings: 100 nM FITC-Aβ42O, 1 h, 37 °C
PrP^c = type: cell-based, mouse (HT22 mouse cell line)
[6] = system: transferrin receptor (TfR); assay: Cell surface biotinylation, surface TfR in HT22 cells; type: cell-based, mouse (HT22 mouse cell line); settings: Aβ42O 1 μM, 2 h or FN coating; surface/total; n⩾3 replicates
[7] = molecular target: β1-integrin-Fc (extracellular domain fused with human IgG-Fc) (Homo sapiens, UniProt P05556); assay: ELISA binding of biotin-Aβ42 to purified β1-integrin-Fc; settings: n=4 replicates
[8] = system: Cofilin (phospho-Cofilin); assay: Immunoblot of phospho-Cofilin in primary cortical neurons; type: cell-based, mouse; settings: Aβ42O 1 μM, 2 h, n=4 replicates
HT22 cells [9] = assay: Annexin V/PI apoptosis assay, HT22 cells; type: cell-based, mouse; settings: Aβ42O 1 μM, 24 h / 18 h, 1% FBS; n=4 replicates
In short: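 HT22 cells transfected for 48 h with Lipofectamine 2000 with control or SSH1 siRNA (100 nM final), then exposed to Aβ42 oligomers (1 μM, 18 h) in 1% FBS medium. Cells stained on coverslips with FITC-Annexin V and propidium iodide for 20 min at 25°C in the dark, PBS-washed and imaged by fluorescence confocal microscopy. Annexin V marks early apoptosis, PI late apoptosis.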

Cofilin (mitochondrial) = assay: Translocation of Cofilin to mitochondria in HT22 cells; type: cell-based, mouse (HT22 mouse cell line); settings: Aβ42O 1 μM; 0, 2, 4 h; n=4 replicates
In short: (§1)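 HT22 cells exposed to Aβ42 oligomers (1 μM) for 0, 2 or 4 h. Intact mitochondria separated from cytosol with a commercial isolation kit. Protein measured by BCA. Equal amounts run on SDS-PAGE, blotted to nitrocellulose, probed and detected by peroxidase secondary/ECL. Bands quantified densitometrically; n=4 replicates, t-test.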

β1-integrin = type: cell-based, mouse (HT22 mouse cell line); settings: Aβ42O 1 μM, 2 h; direct immunoblotting (total)
F-actin = F-actin staining in DIV21 hippocampal neurons; type: cell-based, mouse; settings: Aβ42O 1 μM, 2 h, n=4–6 replicates
In short: (§2)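 Hippocampal neurons from P0 WT or Cofilin+/− pups grown on poly-D-lysine to DIV21, then given Aβ42 oligomers (1 μM, 2 h). Fixed in 4% paraformaldehyde 15 min at RT, serum-blocked, primary antibody (Drebrin or PSD95) overnight at 4°C, secondary 45 min at RT; F-actin stained by rhodamine-phalloidin. Mean intensity measured in spine-containing neurites; n=4–6, ANOVA with Tukey test.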

SSH1/Cofilin complex = assay: SSH1/Cofilin complex, co-immunoprecipitation in HT22 cells; type: cell-based, mouse (HT22 mouse cell line); settings: Aβ42O 1 μM, 2 h; n=3 replicates
activated β1-integrin = assay: FITC-HUTS-4 staining of activated β1-integrin in primary hippocampal neurons; type: cell-based; settings: DIV14 fixed and permeabilized neurons; Aβ42O 1 μM, 2 h; n=4 replicates
Vinculin = assay: FC-enriched fractionation of primary cortical neurons, Vinculin; type: cell-based, mouse; settings: Aβ42O 1 μM, 2 h, n=3 replicates
In short: (§3)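 DIV14 cortical neurons from P0 WT or Cofilin+/− pups given Aβ42 oligomers (1 μM, 2 h). Cytosol extracted with saponin buffer (0.1% saponin, 25 mM HEPES, 75 mM potassium acetate) 10 min on ice; residue taken up in 2× SDS sample buffer with sonication (focal-contact fraction). Talin/Vinculin immunoblotted and normalized to vehicle controls set at 100%; n=3, t-test.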

[10] = system: Cofilin (phospho-Cofilin); assay: Cytosolic phospho-Cofilin in HT22 cells; type: cell-based, mouse (HT22 mouse cell line); settings: Aβ42O 1 μM; 0, 2, 4 h
In short: as §1

focal Vinculin = assay: Focal Vinculin immunostaining in DIV21 primary hippocampal neurons; type: cell-based; settings: Aβ42O 1 μM, 2 h, n=5 replicates
Drebrin = Drebrin staining in DIV21 hippocampal neurons; type: cell-based, mouse; settings: Aβ42O 1 μM, 2 h, n=4–6 replicates
In short: as §2

[11] = SDS-PAGE/immunoblotting of Aβ42 oligomer preparations; type: physicochemical; settings: immunoblotting of Aβ42O preparation
PSD95 = PSD95 staining in DIV21 hippocampal neurons; type: cell-based, mouse; settings: Aβ42O 1 μM, 2 h, n=4–6 replicates
In short: as §2

Talin [12] = assay: FC-enriched fractionation of HT22 cells, Talin; type: cell-based, mouse (HT22 mouse cell line); settings: Aβ42O (1 μM in text; 0, 0.25, 2 μM for 0, 2, 4 h in Figure S3 legend)
In short: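 HT22 cells exposed to Aβ42 oligomers. Cytosolic proteins released with saponin buffer (0.1% saponin, 25 mM HEPES, 75 mM potassium acetate) for 10 min on ice. Remaining membrane/cytoskeletal proteins extracted in 2× SDS sample buffer with sonication to give the focal-contact-enriched fraction. Talin detected by immunoblot with ECL.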

Talin [13] = assay: FC-enriched fractionation of primary cortical neurons, Talin; type: cell-based, mouse; settings: Aβ42O 1 μM, 2 h, n=3 replicates
In short: as §3

[14] = HUTS-4 1 : 250, MAB1965 1 : 250, Nox inhibitor 40 nM
[15] = DIV14 Cofilin^+/− cortical neurons

Sequence of β1-integrin-Fc (extracellular domain fused with human IgG-Fc) (P05556 21-728): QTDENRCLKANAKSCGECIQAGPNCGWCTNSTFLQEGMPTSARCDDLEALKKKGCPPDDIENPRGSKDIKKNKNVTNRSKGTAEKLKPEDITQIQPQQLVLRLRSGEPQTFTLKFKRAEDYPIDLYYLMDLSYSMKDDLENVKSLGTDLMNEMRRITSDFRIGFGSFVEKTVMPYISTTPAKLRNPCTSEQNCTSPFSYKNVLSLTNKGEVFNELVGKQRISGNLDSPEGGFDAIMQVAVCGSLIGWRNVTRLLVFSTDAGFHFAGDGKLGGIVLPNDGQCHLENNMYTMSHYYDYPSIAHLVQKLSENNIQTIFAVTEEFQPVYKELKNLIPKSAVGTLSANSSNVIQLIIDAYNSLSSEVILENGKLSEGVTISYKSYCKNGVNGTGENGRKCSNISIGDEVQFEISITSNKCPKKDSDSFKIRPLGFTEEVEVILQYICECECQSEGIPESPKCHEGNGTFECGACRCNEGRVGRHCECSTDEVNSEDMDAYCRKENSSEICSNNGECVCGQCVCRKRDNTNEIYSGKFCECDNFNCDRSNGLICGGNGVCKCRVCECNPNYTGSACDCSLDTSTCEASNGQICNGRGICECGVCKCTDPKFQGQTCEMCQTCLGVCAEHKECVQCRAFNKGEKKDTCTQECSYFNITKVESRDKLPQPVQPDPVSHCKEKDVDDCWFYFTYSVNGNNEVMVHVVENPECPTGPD

c1ccc(Cn2nnc3c(Sc4nc5ccccc5o4)ncnc32)cc1 [NOX inhibitor]
prevention of Aβ42O-induced change in H2DCF (HT22 cells [1]; [14]): significantly prevented such changes
extent of restoration of JC-1 membrane potential (HT22 cells [2]): not fully restored
prevention of Aβ42O-induced change in Mitosox-Red (HT22 cells [3]; [14]): significantly prevented such changes

[Cl][Mn][Cl] [MnCl2]
effect on FITC-Aβ42O binding to HT22 cells (HT22 cells [4]): significantly reduced

Cc1c(C)c2c(c(C)c1O)CCC(C)(C(=O)O)O2 (stereo not shown) [Trolox]
restoration of 14-3-3/SSH1 complexes reduced by Aβ42O (14-3-3/SSH1 complex; prior treatment 30 min, MAB1965 1:250 or Trolox 200 µM): largely restored

FITC-Aβ42O: FITC-Aβ1-42 (American Peptide), oligomer preparation
FITC-Aβ42O binding to neurons (localisation) [5]: associated with dendrites and dendritic spines

fibronectin [FN]
effect on surface PrP^c (PrP^c): unaffected
effect on surface TfR [6]: modestly, but significantly, increased surface/total transferrin receptor (TfR)

amyloid-β protein 1–42 oligomers [Aβ42O]
effect on surface PrP^c (PrP^c): unaffected
binding to β1-integrin-Fc with MnCl2 ([7]; MnCl2 0.5 mM): essentially eliminated Aβ42O binding; also recorded: failed to support Aβ42O binding to β1-integrin-Fc
binding to β1-integrin-Fc in the absence of cation ([7]; no cation / absence of Mg^2+): did not bind to β1-integrin-Fc; also recorded: minimal binding
Cofilin dephosphorylation/activation ([8]; WT primary cortical neurons): significantly induced Cofilin dephosphorylation/activation
Cofilin dephosphorylation in β1-integrin cKO neurons ([8]; β1-integrin cKO neurons (Lenti-Cre-mRFP)): absent in β1-integrin cKO neurons
induction of early (Annexin V) and late (PI) apoptosis (HT22 cells [9]): significant induction of early (Annexin V) and late (PI) apoptosis
translocation of Cofilin to mitochondria (Cofilin (mitochondrial)): rapidly increased the translocation of Cofilin to mitochondria
effect on total β1-integrin (β1-integrin): without altering total β1-integrin
effect on F-actin, WT neurons (F-actin; spine-containing neurites): significantly depleted F-actin, Drebrin, and PSD95
effect on F-actin, Cofilin^+/− neurons (F-actin; Cofilin^+/−): no significant effects
SSH1/Cofilin complexes (SSH1/Cofilin complex): significantly increased SSH1/Cofilin complexes
reduction of FITC-HUTS-4-positive activated β1-integrin (activated β1-integrin): > 50%
effect on FC Vinculin, Cofilin^+/− neurons (Vinculin; [15]): did not significantly deplete Vinculin and Talin
effect on FC-enriched/focal Vinculin, WT primary neurons (Vinculin; DIV14 cortical neurons): saliently reduced FC-enriched but not cytosolic (cyto) Vinculin and Talin; also recorded: depleted focal Vinculin and Talin
phospho-Cofilin in the cytosol [10]: decreasing phospho-Cofilin in the cytosol
ROS levels (H2DCF) (HT22 cells [1]): increased ROS levels
focal Vinculin immunoreactivity in spine-containing dendrites (focal Vinculin): significantly reduced focal Vinculin immunoreactivity
effect on Drebrin, WT neurons (Drebrin; spine-containing neurites): significantly depleted F-actin, Drebrin, and PSD95
effect on Drebrin, Cofilin^+/− neurons (Drebrin; Cofilin^+/−): no significant effects
oligomeric state on SDS-PAGE [11]: contained SDS-resistant dimers, trimers, and tetramers
effect on surface TfR [6]: no significant effect on surface TfR
effect on PSD95, WT neurons (PSD95; spine-containing neurites): significantly depleted F-actin, Drebrin, and PSD95
effect on PSD95, Cofilin^+/− neurons (PSD95; Cofilin^+/−): no significant effects
effect on FC-enriched Talin, HT22 cells (Talin [12]): saliently reduced FC-enriched but not cytosolic (cyto) Vinculin and Talin
14-3-3/SSH1 complexes (14-3-3/SSH1 complex): reduced 14-3-3/SSH1 complexes
effect on FC Talin, Cofilin^+/− neurons (Talin [13]; [15]): did not significantly deplete Vinculin and Talin
effect on FC-enriched/focal Talin, WT primary neurons (Talin [13]; DIV14 cortical neurons): saliently reduced FC-enriched but not cytosolic (cyto) Vinculin and Talin; also recorded: depleted focal Vinculin and Talin
mitochondrial superoxide (Mitosox-Red) (HT22 cells [3]): increased mitochondrial superoxide (Mitosox-Red)

Aβ42 monomers: freshly solubilized monomer; tested as biotin-Aβ42M
binding to β1-integrin-Fc, monomers and fibrils ([7]; 5 mM MgCl2, biotin-Aβ42M or biotin-Aβ42F): bound poorly to β1-integrin-Fc
